{"source": "ChEMBL document CHEMBL3769334", "about": "“Interaction of prodigiosin with HSA and β-Lg: Spectroscopic and molecular docking studies” (Bioorg Med Chem, 2016)", "key": {"Albumin [1]": {"target": "T1, Albumin (Homo sapiens, UniProt P02768)", "T1 sequence (P02768 whole entry)": "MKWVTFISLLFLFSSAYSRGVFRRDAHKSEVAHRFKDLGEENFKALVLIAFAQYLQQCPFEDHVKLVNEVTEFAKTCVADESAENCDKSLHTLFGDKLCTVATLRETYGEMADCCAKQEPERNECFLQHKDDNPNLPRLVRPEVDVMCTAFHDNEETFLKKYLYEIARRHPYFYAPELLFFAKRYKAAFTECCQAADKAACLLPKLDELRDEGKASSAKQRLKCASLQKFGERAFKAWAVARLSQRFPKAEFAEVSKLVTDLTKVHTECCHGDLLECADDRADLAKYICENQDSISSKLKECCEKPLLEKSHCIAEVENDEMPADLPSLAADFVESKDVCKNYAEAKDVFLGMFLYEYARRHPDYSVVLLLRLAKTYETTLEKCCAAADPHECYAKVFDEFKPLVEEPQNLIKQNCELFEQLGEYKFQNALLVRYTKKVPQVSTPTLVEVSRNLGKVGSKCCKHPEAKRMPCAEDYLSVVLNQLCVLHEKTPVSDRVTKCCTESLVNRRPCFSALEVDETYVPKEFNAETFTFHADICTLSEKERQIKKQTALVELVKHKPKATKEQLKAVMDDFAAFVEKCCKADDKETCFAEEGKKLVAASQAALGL", "assay": "Binding affinity to human serum albumin assessed as Stern-Volmer quenching constant at 290 K after 10 mins by fluorescence assay", "type": "ADME", "settings": "isolated protein; call rule not given here", "method_in_brief": "(§1)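 HSA at 0.4 µM in 20 mM Tris pH 7.4, titrated with prodigiosin at 0–3.2 µM from a methanol stock. Samples equilibrated 10 min after each addition. Excitation 295 nm, emission 310–600 nm, intensity read at the emission maximum. Run at 290, 300 and 310 K. Kb and n from log[(F0−F)/F] versus log[Q].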"}, "Beta-lactoglobulin [2]": {"target": "T2, Beta-lactoglobulin (Bos taurus, UniProt P02754)", "T2 sequence (P02754 whole entry)": "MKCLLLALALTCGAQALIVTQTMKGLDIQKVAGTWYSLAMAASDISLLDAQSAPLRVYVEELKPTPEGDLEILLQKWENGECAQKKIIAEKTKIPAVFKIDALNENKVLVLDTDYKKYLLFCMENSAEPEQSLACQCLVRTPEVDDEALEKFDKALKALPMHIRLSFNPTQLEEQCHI", "assay": "Binding affinity to bovine beta-lactoglobulin assessed as bimolecular quenching rate constant at 300 K after 10 mins by fluorescence assay", "type": "ADME", "settings": "cattle", "method_in_brief": "(§2)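 Intrinsic Trp fluorescence of β-Lg at 1 µM in Tris-HCl pH 7.4, titrated with prodigiosin added from a methanol stock. Samples equilibrated 10 min after each addition. Excitation 295 nm, emission 310–600 nm, intensity read at the emission maximum. Run at 290, 300 and 310 K with a water-bath thermostat. Binding parameters taken from quenching data.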"}, "Albumin [3]": {"target": "T1, Albumin", "assay": "Binding affinity to human serum albumin assessed as bimolecular quenching rate constant at 310 K after 10 mins by fluorescence assay", "type": "ADME", "settings": "isolated protein", "method_in_brief": "as §1"}, "Albumin [4]": {"target": "T1, Albumin", "assay": "Displacement of warfarin from human serum albumin at 0.4 to 3.2 uM after 30 mins by fluorescence assay", "settings": "0.5 h", "method_in_brief": "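HSA and warfarin at equal (1:1) concentrations, preincubated 30 min. Prodigiosin added at 0.4–3 µM. Fluorescence excited at 295 nm and recorded at 310–600 nm, with and without prodigiosin.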"}, "[5]": {"target": "Beta-lactoglobulin (Bos taurus) (UniProt P02754)", "assay": "Binding affinity to bovine beta-lactoglobulin assessed as quenching of protein-compound complex at protein/compound molar ratio of 7 at 290 K after 10 mins by fluorescence assay", "settings": "isolated protein"}, "Albumin [6]": {"target": "T1, Albumin", "assay": "Binding affinity to human serum albumin at 290 K after 10 mins by fluorescence assay", "type": "ADME", "settings": "isolated protein", "method_in_brief": "as §1"}, "Beta-lactoglobulin [7]": {"target": "T2, Beta-lactoglobulin", "assay": "Binding affinity to bovine beta-lactoglobulin assessed as association constant at pH 7.4 after 30 mins by fluorescence assay", "type": "ADME", "settings": "cattle, pH 7.4, 0.5 h", "method_in_brief": "(§3)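 β-Lg solutions at pH 3.0, 5.5 and 7.4, incubated 30 min at 25 °C before prodigiosin was added. Intrinsic fluorescence excited at 295 nm, emission monitored at 310–600 nm.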"}, "Albumin [8]": {"target": "T1, Albumin", "assay": "Binding affinity to human serum albumin assessed as quenching of protein-compound complex at protein/compound molar ratio of 7 at 300 to 310 K after 10 mins by fluorescence assay", "type": "ADME", "settings": "isolated protein", "method_in_brief": "as §1"}, "Albumin [9]": {"target": "T1, Albumin", "assay": "Binding affinity to human serum albumin assessed as Stern-Volmer quenching constant at 300 K after 10 mins by fluorescence assay", "type": "ADME", "settings": "isolated protein", "method_in_brief": "as §1"}, "Beta-lactoglobulin [10]": {"target": "T2, Beta-lactoglobulin", "assay": "Binding affinity to bovine beta-lactoglobulin assessed as bimolecular quenching rate constant at 290 K after 10 mins by fluorescence assay", "type": "ADME", "settings": "cattle", "method_in_brief": "as §2"}, "Beta-lactoglobulin [11]": {"target": "T2, Beta-lactoglobulin", "assay": "Binding affinity to bovine beta-lactoglobulin at 300 K after 10 mins by fluorescence assay", "type": "ADME", "settings": "cattle", "method_in_brief": "as §2"}, "Beta-lactoglobulin [12]": {"target": "T2, Beta-lactoglobulin", "assay": "Binding affinity to bovine beta-lactoglobulin assessed as Stern-Volmer quenching constant at 290 K after 10 mins by fluorescence assay", "type": "ADME", "settings": "cattle", "method_in_brief": "as §2"}, "Beta-lactoglobulin [13]": {"target": "T2, Beta-lactoglobulin", "assay": "Binding affinity to bovine beta-lactoglobulin assessed as bimolecular quenching rate constant at 310 K after 10 mins by fluorescence assay", "type": "ADME", "settings": "cattle", "method_in_brief": "as §2"}, "[14]": {"target": "Beta-lactoglobulin (Bos taurus) (UniProt P02754)", "assay": "Binding affinity to bovine beta-lactoglobulin assessed as quenching of protein-compound complex at protein/compound molar ratio of 7 at 300 K after 10 mins by fluorescence assay", "settings": "isolated protein"}, "Albumin [15]": {"target": "T1, Albumin", "assay": "Binding affinity to human serum albumin assessed as Stern-Volmer quenching constant at 310 K after 10 mins by fluorescence assay", "type": "ADME", "settings": "isolated protein", "method_in_brief": "as §1"}, "Beta-lactoglobulin [16]": {"target": "T2, Beta-lactoglobulin", "assay": "Binding affinity to bovine beta-lactoglobulin at 290 K after 10 mins by fluorescence assay", "type": "ADME", "settings": "cattle", "method_in_brief": "as §2"}, "Albumin [17]": {"target": "T1, Albumin", "assay": "Binding affinity to human serum albumin assessed as quenching of protein-compound complex at protein/compound molar ratio of 5 at 290 K after 10 mins by fluorescence assay", "type": "ADME", "settings": "isolated protein", "method_in_brief": "as §1"}, "[18]": {"target": "Beta-lactoglobulin (Bos taurus) (UniProt P02754)", "assay": "Binding affinity to bovine beta-lactoglobulin assessed as quenching of protein-compound complex at protein/compound molar ratio of 4 at 310 K after 10 mins by fluorescence assay", "settings": "isolated protein"}, "Beta-lactoglobulin [19]": {"target": "T2, Beta-lactoglobulin", "assay": "Binding affinity to bovine beta-lactoglobulin assessed as association constant at pH 3 after 30 mins by fluorescence assay", "type": "ADME", "settings": "cattle, pH 3, 0.5 h", "method_in_brief": "as §3"}, "Beta-lactoglobulin [20]": {"target": "T2, Beta-lactoglobulin", "assay": "Binding affinity to bovine beta-lactoglobulin assessed as association constant at pH 5.5 after 30 mins by fluorescence assay", "type": "ADME", "settings": "cattle, pH 5.5, 0.5 h", "method_in_brief": "as §3"}, "Albumin [21]": {"target": "T1, Albumin", "assay": "Binding affinity to human serum albumin assessed as bimolecular quenching rate constant at 290 K after 10 mins by fluorescence assay", "type": "ADME", "settings": "isolated protein", "method_in_brief": "as §1"}, "Beta-lactoglobulin [22]": {"target": "T2, Beta-lactoglobulin", "assay": "Binding affinity to bovine beta-lactoglobulin assessed as Stern-Volmer quenching constant at 300 K after 10 mins by fluorescence assay", "type": "ADME", "settings": "cattle", "method_in_brief": "as §2"}, "Beta-lactoglobulin [23]": {"target": "T2, Beta-lactoglobulin", "assay": "Binding affinity to bovine beta-lactoglobulin at 310 K after 10 mins by fluorescence assay", "type": "ADME", "settings": "cattle", "method_in_brief": "as §2"}, "Albumin [24]": {"target": "T1, Albumin", "assay": "Binding affinity to human serum albumin at 300 K after 10 mins by fluorescence assay", "type": "ADME", "settings": "isolated protein", "method_in_brief": "as §1"}, "Albumin [25]": {"target": "T1, Albumin", "assay": "Binding affinity to human serum albumin assessed as bimolecular quenching rate constant at 300 K after 10 mins by fluorescence assay", "type": "ADME", "settings": "isolated protein", "method_in_brief": "as §1"}, "Beta-lactoglobulin [26]": {"target": "T2, Beta-lactoglobulin", "assay": "Binding affinity to bovine beta-lactoglobulin assessed as Stern-Volmer quenching constant at 310 K after 10 mins by fluorescence assay", "type": "ADME", "settings": "cattle", "method_in_brief": "as §2"}, "Albumin [27]": {"target": "T1, Albumin", "assay": "Binding affinity to human serum albumin at 310 K after 10 mins by fluorescence assay", "type": "ADME", "settings": "isolated protein", "method_in_brief": "as §1"}}}
{"smiles": "CCCCCC1=C/C(=C\\c2[nH]c(-c3ccc[nH]3)cc2OC)N=C1C", "values": [{"measurement": "KSV", "setting": "Albumin [1]", "value": 8.14, "unit": "×10⁴ /M"}, {"measurement": "Kq", "setting": "Beta-lactoglobulin [2]", "value": 5.69, "unit": "×10¹² /M/s"}, {"measurement": "Kq", "setting": "Albumin [3]", "value": 4.043, "unit": "×10¹² /M/s"}, {"measurement": "Activity", "setting": "Albumin [4]", "value": "Active"}, {"measurement": "Activity", "setting": "[5]", "value": 78, "unit": "%"}, {"measurement": "Activity", "setting": "Albumin [6]", "value": "Dose-dependent effect"}, {"measurement": "Kb", "setting": "Albumin [6]", "value": 48400, "unit": "M⁻¹"}, {"measurement": "Ka", "setting": "Beta-lactoglobulin [7]", "value": 1.99, "unit": "×10⁴ /M"}, {"measurement": "Activity", "setting": "Albumin [8]", "value": 85, "unit": "%"}, {"measurement": "KSV", "setting": "Albumin [9]", "value": 6.891, "unit": "×10⁴ /M"}, {"measurement": "Kq", "setting": "Beta-lactoglobulin [10]", "value": 3.92, "unit": "×10¹² /M/s"}, {"measurement": "Kb", "setting": "Beta-lactoglobulin [11]", "value": 19900, "unit": "M⁻¹"}, {"measurement": "KSV", "setting": "Beta-lactoglobulin [12]", "value": 5.02, "unit": "×10⁴ /M"}, {"measurement": "Kq", "setting": "Beta-lactoglobulin [13]", "value": 8.28, "unit": "×10¹² /M/s"}, {"measurement": "Activity", "setting": "[14]", "value": 82, "unit": "%"}, {"measurement": "KSV", "setting": "Albumin [15]", "value": 4.043, "unit": "×10⁴ /M"}, {"measurement": "Kb", "setting": "Beta-lactoglobulin [16]", "value": 12500, "unit": "M⁻¹"}, {"measurement": "Activity", "setting": "Albumin [17]", "value": 80, "unit": "%"}, {"measurement": "Activity", "setting": "[18]", "value": 90, "unit": "%"}, {"measurement": "Ka", "setting": "Beta-lactoglobulin [19]", "value": 184, "unit": "M⁻¹"}, {"measurement": "Ka", "setting": "Beta-lactoglobulin [20]", "value": 1548, "unit": "M⁻¹"}, {"measurement": "Kq", "setting": "Albumin [21]", "value": 8.14, "unit": "×10¹² /M/s"}, {"measurement": "KSV", "setting": "Beta-lactoglobulin [22]", "value": 7.28, "unit": "×10⁴ /M"}, {"measurement": "Kb", "setting": "Beta-lactoglobulin [23]", "value": 53700, "unit": "M⁻¹"}, {"measurement": "Activity", "setting": "Albumin [24]", "value": "Dose-dependent effect"}, {"measurement": "Kb", "setting": "Albumin [24]", "value": 44100, "unit": "M⁻¹"}, {"measurement": "Kq", "setting": "Albumin [25]", "value": 6.891, "unit": "×10¹² /M/s"}, {"measurement": "KSV", "setting": "Beta-lactoglobulin [26]", "value": 10.6, "unit": "×10⁴ /M"}, {"measurement": "Activity", "setting": "Albumin [27]", "value": "Dose-dependent effect"}, {"measurement": "Kb", "setting": "Albumin [27]", "value": 34000, "unit": "M⁻¹"}]}
